Test results taken from ChEMBL document CHEMBL4680104, “Structure-Based Optimization of Small-Molecule Inhibitors for the β-Catenin/B-Cell Lymphoma 9 Protein-Protein Interaction” (J Med Chem, 2018).
Values belong to the compound of their own block, whether it stands above or below them. Active and inactive are the calls of the source. The calls are words filed in the database; no cut-off is given here.

What was measured:
[1] = Effect on HPRT mRNA expression in human SW480 cells at 8 uM incubated for 24 hrs by qPCR analysis relative to control; format: ADME, cell-based; conditions: read-out: FC
In short: (§1)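 SW480 cells at 1 × 10^6/mL were treated with inhibitor for 24 h. Total RNA was extracted with TRIzol and cDNA made by first-strand synthesis. SYBR green qPCR used human HPRT primers, with CT values normalised to GAPDH as internal reference. Performed in triplicate.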

SW480 = test: Effect on E-cadherin-bound beta-catenin levels in human SW480 cells at 2 to 8 uM incubated for 24 hrs by Western blot analysis; format: functional, cell-based; conditions: dose 2-8 µM
In short: (§2)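 SW480 cells at 1 × 10^6 cells/mL were treated with a range of inhibitor concentrations for 24 h. Cells were lysed in Tris/NaCl/NP-40/deoxycholate/SDS buffer with protease inhibitors. Lysates were run on 8% SDS-PAGE and blotted to nitrocellulose. Blots were probed overnight at 4 °C for total β-catenin (mostly the E-cadherin-bound pool), active β-catenin (dephosphorylated S37/T41), cyclin D1, c-myc and β-tubulin. Detection used infrared secondary antibodies. Duplicate.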

[2] = target: T1, beta-catenin-B-cell lymphoma 9 protein complex (Homo sapiens) (UniProt P35222+O00512); test: Inhibition of protein interaction between beta-catenin /BCL9 in human SW480 cells assessed as reduction in Wnt target genes by measuring cyclin D1 protein expression at 2 to 8 uM incubated for 24 hrs by Western blot analysis; format: cell-based; conditions: dose 2-8 µM; in short: as §2
[3] = target: T1, beta-catenin-B-cell lymphoma 9 protein complex (Homo sapiens); test: Inhibition of protein interaction between full-length beta-catenin (unknown origin) / full-length BCL9 (unknown origin) in human HCT-116 cell lysates incubated for 4 hrs by co-immunoprecipitation assay; format: subcellular
In short: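 HCT116 cells were lysed in 50 mM Tris pH 7.4, 150 mM NaCl, 1% NP-40, 2 mM EDTA and protease inhibitors. Lysates were incubated with a range of inhibitor concentrations for 4 h at 4 °C and precleared on protein A/G agarose. β-Catenin was immunoprecipitated overnight at 4 °C and captured on A/G beads for 3 h. Beads were washed five times and run on 8% SDS-PAGE. Blots were probed for BCL9 and E-cadherin.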

[4] = Effect on HPRT mRNA expression in human SW480 cells at 50 uM incubated for 24 hrs by qPCR analysis relative to control; format: ADME, cell-based; conditions: read-out: FC; in short: as §1
[5] = Effect on HPRT mRNA expression in human SW480 cells at 100 uM incubated for 24 hrs by qPCR analysis relative to control; format: ADME, cell-based; conditions: read-out: FC; in short: as §1
[6] = Effect on HPRT mRNA expression in human SW480 cells at 25 uM incubated for 24 hrs by qPCR analysis relative to control; format: ADME, cell-based; conditions: read-out: FC; in short: as §1
[7] = Drug level in human HCT-116 cells assessed as per million cells at 50 uM incubated for 6 hrs at 4 degC in presence of DMEM media with 10% FBS; format: ADME, cell-based; conditions: hct-116, 6 h
In short: (§3)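 Cells were incubated with 50 μM compound for 6 h in 5 mL DMEM with 10% FBS, at 37 °C or at 4 °C. Cell-bound compound was quantified by a previously described method and expressed as nmol per million cells. The 4 °C incubation was used to estimate binding to the cell membrane through nonspecific association.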

[8] = target: T1, beta-catenin-B-cell lymphoma 9 protein complex (Homo sapiens); test: Inhibition of protein interaction between beta-catenin /BCL9 in human SW480 cells assessed as reduction in Wnt target genes by measuring c-Myc protein expression at 25 to 100 uM incubated for 24 hrs by Western blot analysis; format: cell-based; conditions: dose 25-100 µM; in short: as §2
HCT-116 = test: Inhibition of protein interaction between full-length beta-catenin (unknown origin) / full-length E-cadherin (unknown origin) in human HCT-116 cells incubated for 24 hrs by co-immunoprecipitation assay; format: cell-based
In short: (§4)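 Intact HCT116 cells at 1 × 10^6/mL were treated with a range of inhibitor concentrations for 24 h. They were then lysed in Tris pH 7.4/NaCl/NP-40/EDTA buffer with protease inhibitors and precleared on A/G agarose. Anti-β-catenin immunoprecipitation ran overnight at 4 °C, with A/G capture for 3 h and five washes. Samples were run on 8% SDS-PAGE and immunoblotted for BCL9 and E-cadherin.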

[9] = Drug level in human HCT-116 cells assessed as cell membrane bound compound level at 50 uM incubated for 6 hrs at 4 degC in presence of DMEM media with 10% FBS; format: ADME, cell membranes; conditions: hct-116, 6 h; in short: as §3
[10] = Drug level in human HCT-116 cells assessed as per million cells at 50 uM incubated for 6 hrs at 37 degC in presence of DMEM media with 10% FBS; format: ADME, cell-based; conditions: hct-116, 6 h; in short: as §3
[11] = target: T1, beta-catenin-B-cell lymphoma 9 protein complex (Homo sapiens); test: Inhibition of protein interaction between full-length beta-catenin (unknown origin) / full-length BCL9 (unknown origin) in human HCT-116 cells incubated for 24 hrs by co-immunoprecipitation assay; format: cell-based; in short: as §4

Compound: Cc1cc(F)ccc1-c1cc(NC(=O)c2ccc(O[C@H]3CCNC3)c(-c3ccc(F)c(F)c3)c2)ccc1O[C@H]1CCNC1.Cl.Cl
fold induction at 8 µM [1]: 0.124

inhibition [2]: Active
Compound: Cl.Cl.O=C(Nc1ccc(O[C@H]2CCNC2)c(-c2ccc(F)cc2)c1)c1ccc(O[C@H]2CCNC2)c(-c2ccc3ccsc3c2)c1
Activity (SW480): inactive

Compound: Cl.Cl.O=C(Nc1ccc(O[C@@H]2CCNC2)c(-c2cccc(-c3nn[nH]n3)c2)c1)c1ccc(O[C@H]2CCNC2)c(-c2ccc(F)c(F)c2)c1
inhibition [3]: Dose-dependent effect
fold induction at 50 µM [4]: 0.979
fold induction at 100 µM [5]: 0.969
fold induction at 25 µM [6]: 0.99
Drug uptake [7]: 5.1 nmol
inhibition [8]: Active
inhibition (HCT-116): inactive
Drug uptake [9]: 77%
Drug uptake [10]: 6.6 nmol
inhibition [11]: Dose-dependent effect
